High-throughput results deposited in PubChem by several laboratories.
The list is not random: actives were taken first. Their share in the collection is about 5.6%.
NR3A LBD binder – binders of NR3A ligand-binding domain, primary screen, biophysical, differential scanning fluorimetry, uHTS. hit rate 2.5% among 340,000. Glutamate receptor ionotropic, NMDA 3A (GRIN3A) ligand-binding domain. Tm shift relative to glycine control, % at 25 µM. NR3A LBD differential scanning fluorimetry, Tm shift; 0% = protein alone, 100% = glycine-bound protein;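 active means melting temperature shift of at least 10% of the positive control shift, at one fixed dose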
CHOP UPR activ – activators of apoptotic CHOP UPR arm, primary screen, cell-based, CHO-CHOP luciferase reporter, luminescence, uHTS | AID 449763, 2010 | hit rate 0.34% among 330,000 | UPR activation; percent of tunicamycin response over DMSO baseline | activation, % at 10 µM;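 active means at 10 µM dose, activation of 40% or more, normalized to positive control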;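 further: 100% = tunicamycin at 10 µg/mL and 0% = DMSO alone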
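Material: CHO-CHOP cells, stable luciferase reporter of PERK-eIF2a-CHOP signalling; quantity: 500 reporter cells seeded per well; buffer or medium: F12 medium containing 10% fetal bovine serum; compound: one dose, 10 µM in 0.5% DMSO; incubation: 6 h compound treatment, 37 °C; measured by: Steady-Glo luciferase luminescence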
aDG glyco up – activators of alpha-DG glycosylation, primary screen, uHTS, Pro5-aDG cells, AlphaScreen; alpha-DG glycosylation AlphaScreen (IIH6); 0% Pro5, 100% B10-LARGE cell signal; hit rate 0.22% among 360,000; activation, % at 10 µM;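 active means activation of at least 8% versus controls, or a plate z-score of at least 8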;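 further: Pro5 are CHO cells carrying HIG-tagged alpha-DG that lacks glycosylation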
UPR XBP1 act – activators of adaptive XBP1 UPR arm, primary screen, cell-based, CHO-XBP1 luciferase reporter, luminescence, uHTS; IRE1-XBP1 UPR activation; percent of tunicamycin response, DMSO as zero; activation, % at 20 µM; hit rate 0.33% among 330,000; AID 463104, 2010;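 active means versus positive control, 20 µM dose yields 30% or more activation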;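 further: 100% = tunicamycin at 10 µg/mL and 0% = DMSO only wells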
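Material: CHO cell line with stable XBP1 luciferase reporter; buffer or medium: F12 medium containing 10% fetal bovine serum; compound: single point, 20 µM final compound, 1% DMSO; incubation: 6 h treatment, 37 °C; measured by: glow luminescence from Steady-Glo reagent; evaluation: activation, % of tunicamycin; control set: tunicamycin high, DMSO low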
CHOP inh – inhibitors of CHOP promoter induction, primary screen, cell-based, unfolded protein response, luciferase reporter; CHO-K1 CHOP-promoter luciferase, tunicamycin-induced, 15-18 h; inhibition, % at 10 µM; hit rate 3.8% among 220,000;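 active means compounds that reduced the stress-induced luciferase reporter signal by more than about 70% of percent inhibition, limit read from the data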;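 further: 0% = tunicamycin plus vehicle and 100% = wells without tunicamycin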
MPTP block – mitochondrial permeability transition pore inhibitors, primary screen, biochemical, isolated mouse mitochondria, absorbance | Ca2+ swelling absorbance, 30 min | hit rate 1.4% among 360,000 | inhibition, % at 10 µM;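 active means inhibition of 50% or more, scaled per plate between neutral and stimulator controls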;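 further: 0% = DMSO wells given calcium and 100% = 1 mM EGTA wells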
UPR XBP1 confirm – IRE1-XBP1 UPR arm activators, confirmation, cell-based, CHO-XBP1 luciferase reporter, luminescence, single concentration | shares compounds with UPR XBP1 act | activation, % at 20 µM | hit rate 63% among 1,000 | AID 485299, 2010;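 active means reporter signal at least 30% of the positive control's activation in two or more of four replicate wells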;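 further: plate controls were DMSO negative control for no effect and tunicamycin 10 µg/mL positive control for full effect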
* marks the source's active call; other numbers are inactive results; . = no result given.

SMILES | NR3A LBD binder | CHOP UPR activ | aDG glyco up | UPR XBP1 act | CHOP inh | MPTP block | UPR XBP1 confirm
COc1ccc(C2Nc3ccccc3NC3=C2C(=O)CC(C)(C)C3)cc1OC (stereo not given) | 0.0 | 1.6 | 0.1 | -7.0 | . | -1.2 | .
C=CCN1C(=O)/C(=C2/Sc3ccc(OC)cc3N2C)SC1=Nc1cccc(O)c1 | 3.9 | 17.5 | -0.3 | 47.9* | -2.5 | 0.6 | 81.0*
Nc1ccn([C@@H]2O[C@H](CNCc3cnc(N4CCOCC4)s3)[C@@H](O)[C@H]2O)c(=O)n1 | . | . | -0.2 | . | . | -1.1 | .
COC(=O)c1ccccc1NC(=O)c1cc(-c2cccs2)on1 | -1.1 | 20.1 | -0.1 | 32.1* | 74.8* | 0.4 | 3.5
Cc1ccnc(N/C=C(\C#N)c2nc(-c3cccc(Br)c3)cs2)c1 | -25.0 | 2.5 | 0.2 | 91.0* | 44.2 | 3.4 | 94.3*
CCCn1c(N)c(N(CCOC)C(=O)c2cccc(S(=O)(=O)N3CCCc4ccccc43)c2)c(=O)[nH]c1=O | 1.1 | 1.6 | -0.3 | 2.2 | . | -1.2 | .
CCOc1cc(/C=N\Nc2ccc([N+](=O)[O-])cc2)ccc1OCC(=O)Nc1ccc(C)c(C)c1 | 14.9* | 6.8 | 0.1 | 44.4* | 27.0 | -2.0 | 66.4*
C/C(CC(=O)NCc1ccco1)=N\NC(=O)c1ccc([N+](=O)[O-])cc1Cl | -1.8 | 3.5 | 0.2 | -0.7 | . | 0.0 | .
Cc1ccc(CN(C)C(=O)COc2ccc(S(=O)(=O)N3CCCC3)cc2[N+](=O)[O-])c(C)c1 | -3.0 | 0.1 | -0.4 | -0.7 | . | 1.2 | .
Cc1cccc(Nc2c(O)nc[nH]c2=O)c1 | -1.2 | . | -0.1 | . | . | -1.4 | .
COc1ccc(C(=O)NCCC2=CCCCC2)cc1OC1CCN(C(C)C)CC1 | -2.4 | 6.4 | 0.0 | -6.1 | . | -1.9 | .
Clc1ccc(-c2cnc(Oc3ccccc3)nc2)cc1 | -2.6 | 5.4 | 0.0 | -0.8 | -5.7 | 2.2 | .
Cc1cc(C)c2c(CCl)cc(=O)oc2c1 | -0.9 | 31.8 | -0.2 | 40.7* | -28.7 | -1.5 | 37.8*
O=C(CSc1ccc2nnc(-c3ccc(Cl)cc3)n2n1)N1CCc2ccccc21 | 0.0 | 28.6 | 0.0 | 30.0* | 79.4* | -1.9 | -1.6
COc1ccc(CN(C)C(=O)CCl)cc1 | -6.3 | . | 0.0 | . | -53.0 | 0.9 | .
Cc1ccc(C)c(N2CCN(C(=O)c3cc(S(=O)(=O)N4CCOCC4)ccc3F)CC2)c1 | -1.7 | -0.5 | 1.1 | 33.2* | 38.6 | 2.5 | 0.3
Cc1nc(SCC(=O)O)c(C#N)c(C)c1CC(=O)c1ccccc1 | -0.2 | 0.6 | 0.1 | -2.0 | 28.0 | 1.0 | .
Cc1sc(N2CCN(S(=O)(=O)c3ccc4c(c3)NC(=O)CO4)CC2)nc1-c1ccccc1 | -0.2 | 1.6 | 0.4 | 0.2 | . | 0.6 | .
COc1ccc(N=C2SCC(=O)N2CCc2ccc(OC)c(OC)c2)cc1 | -0.4 | -1.0 | 0.2 | 0.0 | -5.8 | 22.0 | .
Cc1cc(C(=O)NNC(=O)c2ccccc2[N+](=O)[O-])c(C)o1 | -0.3 | 2.5 | 0.2 | 58.6* | . | -1.0 | 2.0
C/C(=N/NC(=O)c1ccc(Cl)s1)c1ccc(NC(=O)COc2ccc(Cl)cc2)cc1 | -3.3 | 19.6 | 0.1 | 37.3* | 61.5 | 0.4 | 53.1*
CC1CCCCN1CCCNC(=O)c1nn(C)c2c1CSc1ccccc1-2 (stereo not given) | 2.6 | -3.9 | 1.9 | -1.0 | . | 1.1 | .
COc1ccc(S(=O)(=O)N2CCOCC2)cc1NC(=O)CSc1nnnn1C1CC1 | 1.1 | -1.3 | 0.2 | 0.0 | . | -0.2 | .
COc1cc(/C=N/NC(=O)NC23CC4CC(CC(C4)C2)C3)ccc1OCC(N)=O | -1.7 | 2.2 | -0.2 | 38.4* | . | 0.0 | 11.2
CCOC(=O)c1sc(NC(=O)CN2C(=O)NC3(CCC(C)CC3)C2=O)c(C(=O)OCC)c1C (stereo not given) | 0.4 | 12.1 | 0.2 | 30.8* | . | 0.5 | 23.7
SMILES | NR3A LBD binder | CHOP UPR activ | aDG glyco up | UPR XBP1 act | CHOP inh | MPTP block | UPR XBP1 confirm
CC(OC(=O)/C=C/c1ccc2ccccc2n1)C(=O)NCc1ccccc1 (stereo not given) | 1.7 | 5.3 | 0.5 | -3.5 | . | -1.4 | .
COc1ccccc1CNC(=O)c1cc(-c2ccccc2)nn1CC1CC(c2cccnc2)=NO1 (stereo not given) | -2.3 | 0.8 | -0.3 | 2.0 | . | 0.7 | .
N#Cc1cnn2c1nc(N1CCCCC1)c1ccccc12 | -4.7 | 14.4 | 0.3 | 46.8* | 52.3 | 3.5 | 41.2*
O=C(COc1ccc(Cl)cc1Cl)NN=C1c2ccccc2-c2ccccc21 | 0.9 | 7.2 | -0.2 | 88.7* | 85.5* | 5.5 | 96.0*
Cc1nc(C)c(C(=O)OCC(=O)NCc2ccccc2Cl)s1 | 0.5 | 0.8 | -0.2 | -1.2 | . | -0.6 | .
CC(=O)Nc1ccc(Nc2nnc(-c3ccc(C)c(S(N)(=O)=O)c3)c3ccccc23)cc1 | 0.5 | -1.6 | -0.1 | -8.4 | . | -1.0 | .
CCOC(=O)c1c(-c2cccc([N+](=O)[O-])c2)csc1N | -3.0 | 0.4 | 0.0 | 5.2 | 33.6 | 0.9 | .
COC(=O)c1cc([N+](=O)[O-])c(-n2ccnc2)c([N+](=O)[O-])c1 | -2.7 | 6.9 | 0.5 | 91.0* | 89.5* | 1.5 | 186.6*
COc1ccc(C(=O)COC(=O)C2CCN(c3ccc(C(F)(F)F)cn3)CC2)c(OC)c1 | -1.7 | 0.9 | 0.4 | -0.7 | . | -0.5 | .
COc1cc(-c2nc(-c3ccc(NC(=O)c4ccc5c(c4)OCO5)cc3)no2)cc(OC)c1OC | -3.7 | 12.8 | -0.2 | 9.6 | 27.6 | -0.7 | .
COc1ccc(C2NCCc3c2[nH]c2ccccc32)cc1COc1ccc(F)cc1 (stereo not given) | -3.6 | 0.3 | -0.8 | 31.7* | 74.6* | 1.3 | 39.2*
NS(=O)(=O)c1ccc(N2CCOCC2)c(C(=O)NCCCSc2ccccc2)c1 | 1.6 | -1.2 | 0.1 | 2.2 | . | 1.4 | .
O=Nc1nc2ncccn2c1-c1ccccc1 | -0.2 | . | -0.3 | . | . | -1.0 | .
Cc1nccn1C(c1ccccc1)c1ccccc1 | 1.4 | 0.7 | 0.1 | -4.9 | . | 2.2 | .
Cc1c(C(=O)Nc2ccncc2)sc2nc(-c3ccc(F)cc3)cn12 | 4.1 | 5.5 | 0.9 | 4.2 | 47.2 | 1.0 | .
O=C(Cc1n[nH]c(=O)[nH]c1=O)N/N=C/c1c(O)ccc2ccccc12 | 0.4 | -1.1 | -0.4 | -0.1 | -1.0 | 1.8 | .
Cn1nccc1NC(=O)COCC(=O)O | 0.5 | -1.2 | -0.1 | 0.4 | 2.7 | 5.9 | .
Cc1cccc(NC(=O)c2nc[nH]c2C(=O)Nc2ccccc2[N+](=O)[O-])c1 | -0.3 | 12.8 | -0.3 | 30.3* | 12.8 | 3.5 | 42.2*
